Data: PubChem BioAssay
Activity calls are given as the source filed them.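 How the source made its calls, unless noted: active means mean duplicate potentiation above the buffer control mean plus 5 SD of buffer wells; inactive means the rest.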

Columns and labels:
[1] = thallium flux activation in parental CHO cells, counter-screen for KCNQ1 potentiator project (AID 493006;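 active means duplicate-averaged activation above buffer control mean plus 5 SD of those controls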;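 on activation: fluorescence ratio of max minus min over baseline after K+ and Tl+ depolarization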); settings: parental CHO-K1 cells, FluxOR thallium flux, at 10 µM; active compounds read high
In short: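 Material: untransfected host CHO-K1 cells with FluxOR thallium dye. Timing: overnight 37 °C plating, 90 min RT dye, 20 min compound. Detection: kinetic FluxOR fluorescence, 10 s baseline, 110 s after stimulus. Read-out basis: max-minus-min fluorescence over baseline, percent of buffer-to-R-L3 span. Replicates: duplicate wells per compound, percent values averaged.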

[2] = target: Potassium voltage-gated channel subfamily KQT member 1 (Homo sapiens) (UniProt P51787); experiment: KCNQ1 potassium channel potentiators, confirmation, FluxOR thallium flux, CHO cells, duplicates (AID 493007;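 active means potentiation averaged over duplicate wells exceeding buffer-only control mean by more than 3 SD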;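 on outcome: cells depolarized by a potassium plus thallium sulfate stimulus after compound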); settings: KCNQ1 cell line, FluxOR thallium flux fluorescence, at 10 µM; active compounds read high, % of reference activator effect, buffer zero
Potassium voltage-gated channel subfamily KQT member 1 (Homo sapiens), sequence (P51787 whole entry, looked up): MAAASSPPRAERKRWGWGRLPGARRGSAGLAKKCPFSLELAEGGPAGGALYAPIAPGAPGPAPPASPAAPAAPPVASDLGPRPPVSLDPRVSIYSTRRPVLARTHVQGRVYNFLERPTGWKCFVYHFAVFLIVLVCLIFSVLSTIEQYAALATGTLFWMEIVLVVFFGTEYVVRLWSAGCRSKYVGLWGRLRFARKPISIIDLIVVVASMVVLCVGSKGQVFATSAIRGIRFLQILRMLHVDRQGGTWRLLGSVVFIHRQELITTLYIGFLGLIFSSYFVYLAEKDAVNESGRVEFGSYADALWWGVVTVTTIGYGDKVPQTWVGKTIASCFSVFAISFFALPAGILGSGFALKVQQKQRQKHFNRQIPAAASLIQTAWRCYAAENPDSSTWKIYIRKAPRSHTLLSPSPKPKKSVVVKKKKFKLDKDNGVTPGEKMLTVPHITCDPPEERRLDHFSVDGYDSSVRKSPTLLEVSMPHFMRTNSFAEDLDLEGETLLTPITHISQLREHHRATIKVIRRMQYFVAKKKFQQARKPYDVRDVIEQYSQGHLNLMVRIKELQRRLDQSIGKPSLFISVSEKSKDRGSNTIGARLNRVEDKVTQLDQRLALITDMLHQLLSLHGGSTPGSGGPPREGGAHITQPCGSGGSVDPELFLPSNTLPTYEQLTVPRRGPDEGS
In short: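 Test system – KCNQ1-expressing CHO cell line · Incubation – FluxOR dye loading 90 min, compound exposure 20 min, room temperature · Detection – FluxOR Tl+ flux fluorescence, 10 s baseline plus 110 s recording · Controls – buffer-only wells as 0% and R-L3 activator as 100%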

[3] = target: Potassium voltage-gated channel subfamily KQT member 2 (Rattus norvegicus) (UniProt O88943); experiment: rat KCNQ2 channel potentiation, selectivity assay for KCNQ1 potentiator project, KCNQ2-CHO-K1 cells (AID 493009); settings: FluxOR thallium flux fluorescence, at 10 µM; active compounds read high, scaled: buffer 0, activator control 100;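 further: assay conditions were tuned for KCNQ1 rather than KCNQ2 modulators; signal is max minus min fluorescence divided by baseline after thallium stimulus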
Potassium voltage-gated channel subfamily KQT member 2 (Rattus norvegicus), sequence (O88943 whole entry, looked up): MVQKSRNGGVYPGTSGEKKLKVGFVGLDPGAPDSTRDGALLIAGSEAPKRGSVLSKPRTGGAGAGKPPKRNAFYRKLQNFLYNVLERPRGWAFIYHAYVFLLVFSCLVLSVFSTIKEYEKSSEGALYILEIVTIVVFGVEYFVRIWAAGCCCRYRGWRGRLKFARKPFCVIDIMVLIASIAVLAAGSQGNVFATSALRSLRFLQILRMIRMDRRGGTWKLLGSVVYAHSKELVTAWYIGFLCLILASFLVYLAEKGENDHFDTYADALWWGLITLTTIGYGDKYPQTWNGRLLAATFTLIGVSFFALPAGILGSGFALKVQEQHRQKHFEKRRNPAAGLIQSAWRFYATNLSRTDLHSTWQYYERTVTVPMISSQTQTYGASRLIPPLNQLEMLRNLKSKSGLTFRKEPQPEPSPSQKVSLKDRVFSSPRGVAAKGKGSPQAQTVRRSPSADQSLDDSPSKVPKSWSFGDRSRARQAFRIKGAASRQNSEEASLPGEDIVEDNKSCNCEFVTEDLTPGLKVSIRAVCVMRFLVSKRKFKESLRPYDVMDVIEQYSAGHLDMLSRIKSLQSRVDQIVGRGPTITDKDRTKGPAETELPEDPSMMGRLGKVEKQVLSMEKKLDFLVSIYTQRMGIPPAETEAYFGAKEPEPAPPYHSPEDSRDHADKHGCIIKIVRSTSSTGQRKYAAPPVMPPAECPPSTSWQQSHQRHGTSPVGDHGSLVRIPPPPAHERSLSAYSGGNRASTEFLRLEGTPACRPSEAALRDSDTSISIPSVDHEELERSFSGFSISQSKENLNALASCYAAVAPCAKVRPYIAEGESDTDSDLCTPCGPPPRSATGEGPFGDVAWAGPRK

[4] = target: Potassium voltage-gated channel subfamily KQT member 1 (Homo sapiens) (UniProt P51787); experiment: KCNQ1 channel current potentiators, confirmation, orthogonal assay for KCNQ1 potentiator project, IonWorks patch clamp, KCNQ1-CHO cells (AID 493184;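 active means current rise at least 3 SD above the untreated control mean in each of two repeat wells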); settings: automated patch clamp current, at 10 µM; active compounds read high
In short: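 Read-out: Percent current increase versus pre-compound level | Assay system: CHO cells carrying KCNQ1 | Measured by: Automated perforated-patch electrophysiology | Medium: External bath solution at pH 7.4 | Dosing: One dose, 10 µM final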

[5] = target: Potassium voltage-gated channel subfamily E member 1 (Homo sapiens) + Potassium voltage-gated channel subfamily KQT member 1 (Homo sapiens) (UniProt P15382+P51787); experiment: KCNQ1/KCNE1 complex potentiators, confirmation, selectivity assay for KCNQ1 potentiator project, thallium flux, CHO-K1 KCNQ1/E1 cells (AID 493186;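 active means mean duplicate activation above the buffer control mean plus 5 SD of those controls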); settings: FluxOR thallium flux, at 10 µM; active compounds read high
Potassium voltage-gated channel subfamily E member 1 (Homo sapiens) + Potassium voltage-gated channel subfamily KQT member 1 (Homo sapiens), sequence (P51787 whole entry, looked up): as the sequence (P51787 whole entry, looked up) above
In short: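 Test system: CHO-K1 cells with KCNQ1/E1; dosing: one test concentration; signal: FluxOR Tl+ flux fluorescence, kinetic read; incubation: 90-min dye loading then 20-min compound exposure, both at room temperature; read-out basis: percent of R-L3 effect over buffer; replication: duplicate wells per compound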

Cc1ccc(C)c(Cn2c(O)c(N=NC(=S)Nc3ccccc3F)c3ccccc32)c1
inactive: outcome [1] | outcome [2] | outcome [3] | outcome [4] | outcome [5]

Oc1ccc(N=Nc2ccc3c(c2)OCCO3)c2ncccc12
active: activation [1] 310% | potentiation [2] 116% | potentiation [3] 352%
inactive: outcome [4]

CCC(C)NCC(=O)Nc1sc2c(c1C(N)=O)CCC2 (centres undefined)
inactive: outcome [1] | outcome [2] | outcome [3] | outcome [4] | outcome [5]

S=C(NN=C1CCCCCC1)Nc1ccc(Cl)cc1
inactive: outcome [1] | outcome [2] | outcome [3] | outcome [4] | outcome [5]

C/C(=N\NC(=S)NCCc1ccccc1)c1cccs1
inactive: outcome [1] | outcome [2] | outcome [3] | outcome [4] | outcome [5]

Cc1ccc(-c2csc(NC(=O)Cc3ccc(F)cc3)n2)o1
inactive: outcome [1] | outcome [2] | outcome [3] | outcome [4] | outcome [5]

O=C1C(=O)N(CCCc2ccccc2)c2ccccc21
inactive: outcome [1] | outcome [2] | outcome [3] | outcome [4] | outcome [5]

O=c1c2cc(F)ccc2[nH]c(=S)n1Cc1ccc(F)cc1
inactive: outcome [1] | outcome [2] | outcome [3] | outcome [4] | outcome [5]

CC(Sc1cccc[n+]1[O-])c1ccccc1 (centres undefined)
inactive: outcome [1] | outcome [2] | outcome [3] | outcome [4] | outcome [5]

CCCN(CCC)Cc1c(C(=O)N/N=C/C(C)=C\c2ccco2)nnn1-c1nonc1N
inactive: outcome [1] | outcome [2] | outcome [3] | outcome [4] | outcome [5]

Cc1cccc(NC(=O)C2CCCN2S(=O)(=O)c2ccc(Cl)cc2)n1 (centres undefined)
inactive: outcome [1] | outcome [2] | outcome [3] | outcome [4] | outcome [5]

COc1cc(C(=O)Nc2ccc3c(c2)nc(C)n3C)cc(OC)c1OC
inactive: outcome [1] | outcome [2] | outcome [3] | outcome [4] | outcome [5]

Cn1cc(C(=O)N/N=C/c2ccc([N+](=O)[O-])cc2)c2ccccc21
inactive: outcome [1] | outcome [2] | outcome [3] | outcome [4] | outcome [5]

COc1ccc(CCNC(=O)CCOc2cc(C)ccc2C)cc1OC
inactive: outcome [1] | outcome [2] | outcome [3] | outcome [4] | outcome [5]

COc1ccc(C(=O)/C=C/C(=O)N(CC(=O)NC2CCCCC2)Cc2ccccc2)c(O)c1
active: potentiation [2] 25%
inactive: outcome [1] | outcome [3] | outcome [4] | outcome [5]

CC(C)CNC(=S)NC(=O)c1ccc([N+](=O)[O-])cc1
inactive: outcome [1] | outcome [2] | outcome [3] | outcome [4] | outcome [5]

O=C(N/N=C/c1ccc(-c2ccccc2)o1)c1ccccc1O
active: potentiation [2] 31%
inactive: outcome [1] | outcome [3] | outcome [4] | outcome [5]

CCCCOc1cccc(C(=O)NC(=S)Nc2cccnc2)c1
active: potentiation [3] 143%
inactive: outcome [1] | outcome [2] | outcome [4] | outcome [5]

Cc1ccc(C(=O)C2=C(O)C(=O)N(CCCN3CCOCC3)C23C(=O)N(C)c2ccccc23)o1 (centres undefined)
inactive: outcome [1] | outcome [2] | outcome [3] | outcome [4] | outcome [5]

Cc1ccc(NC(=S)NC(=O)c2ccc(-c3ccccc3)cc2)c(C)c1
inactive: outcome [1] | outcome [2] | outcome [3] | outcome [4] | outcome [5]

Cc1cccc(Cn2c(O)c(N=NC(=S)Nc3ccccc3F)c3ccccc32)c1
inactive: outcome [1] | outcome [4] | outcome [5]
active: potentiation [2] 22.5% | potentiation [3] 148%

COc1ccc(-c2nc(=S)c3c([nH]2)Oc2ccc(C)cc2C3)cc1O
active: potentiation [2] 28.5%
inactive: outcome [1] | outcome [3] | outcome [4] | outcome [5]

COc1ccccc1OCCCc1c(C)n[nH]c1C
inactive: outcome [1] | outcome [2] | outcome [3] | outcome [4] | outcome [5]

CN(C1CCCCC1)S(=O)(=O)c1ccc(NC(=S)NC(=O)c2cccs2)cc1
active: potentiation [2] 30% | potentiation [3] 155%
inactive: outcome [1] | outcome [4] | outcome [5]

C/C(=N\Nc1nc(C)c(C)s1)c1ccc([N+](=O)[O-])cc1
active: potentiation [2] 43% | potentiation [3] 150%
inactive: outcome [1] | outcome [4] | outcome [5]

Oc1c(N=NC(=S)Nc2ccccc2F)c2ccccc2n1Cc1cccc(Cl)c1
inactive: outcome [1] | outcome [2] | outcome [3] | outcome [4] | outcome [5]

Nc1nc(CCl)nc(Nc2ccc3ccccc3c2)n1
inactive: outcome [1] | outcome [2] | outcome [3] | outcome [4] | outcome [5]

Cc1cc(C)cc(OCC(=O)NNC(=O)c2cc3ccccc3o2)c1
inactive: outcome [1] | outcome [2] | outcome [3] | outcome [4] | outcome [5]

O=C(O)c1ccc2c(=O)n3cc(C(=O)c4ccccc4O)cc(Cl)c3nc2c1
inactive: outcome [1] | outcome [2] | outcome [3] | outcome [4] | outcome [5]

O=C(O)c1ccc([N+](=O)[O-])c(CS(=O)(=O)c2ccccc2)c1
inactive: outcome [1] | outcome [2] | outcome [3] | outcome [4] | outcome [5]

CCCCCCCCN1[C@@H](CC(C)=O)c2cc(C(F)(F)F)ccc2S1(=O)=O
active: potentiation [2] 60.5%
inactive: outcome [1] | outcome [3] | outcome [4] | outcome [5]

CCOC(=O)N1CCN(C(=S)NC(=O)c2ccc(Br)cc2)CC1
inactive: outcome [1] | outcome [2] | outcome [3] | outcome [4] | outcome [5]

Fc1ccc(/C=N/n2c(-c3cccs3)n[nH]c2=S)cc1
inactive: outcome [1] | outcome [2] | outcome [3] | outcome [4] | outcome [5]

CCCCNC(=O)CCc1c(C)nc2c(c(C)nn2-c2ccccc2)c1C
inactive: outcome [1] | outcome [2] | outcome [3] | outcome [4] | outcome [5]

O=C(COc1ccccc1)NC(=S)Nc1ccc(Br)cn1
active: potentiation [2] 41.5% | potentiation [3] 206% | activation [5] 20.3%
inactive: outcome [1] | outcome [4]

Cc1[nH]c(=S)c(C#N)c(C)c1Cc1ccc(Cl)cc1Cl
inactive: outcome [1] | outcome [2] | outcome [3] | outcome [4] | outcome [5]

CCCOc1ccc(C(=O)NNC(=S)NC(=O)c2cc(-c3ccc(Cl)cc3)nc3ccccc23)cc1
inactive: outcome [1] | outcome [2] | outcome [3] | outcome [4] | outcome [5]

CC(C)c1ccc(OCC(=O)NNC(=S)NC(=O)c2cccs2)c(Br)c1
active: potentiation [2] 22%
inactive: outcome [1] | outcome [3] | outcome [4] | outcome [5]

Cc1[nH][nH]c(=O)c1C(c1ccc(-c2ccc(Cl)c(Cl)c2)o1)c1c(C)[nH][nH]c1=O
inactive: outcome [1] | outcome [3] | outcome [4] | outcome [5]
active: potentiation [2] 30%

N/C(=N\OC(=O)c1cccc2ccccc12)c1ccc(Br)cc1
inactive: outcome [1] | outcome [2] | outcome [3] | outcome [4] | outcome [5]

N#Cc1ccccc1OCCN1C(=O)c2ccccc2C1=O
inactive: outcome [1] | outcome [2] | outcome [3] | outcome [4] | outcome [5]

CN(C)CCCN(C(=O)CCOc1ccccc1)c1nc2c(F)cccc2s1
inactive: outcome [1] | outcome [2] | outcome [3] | outcome [4] | outcome [5]

CC1CCCCC1NC(=S)NC(=O)c1sc2ccccc2c1Cl (centres undefined)
inactive: outcome [1] | outcome [3] | outcome [4] | outcome [5]
active: potentiation [2] 54%

N#CC(c1ccccc1)c1ccc2c(C(F)(F)F)cc(C(F)(F)F)nc2n1 (centres undefined)
inactive: outcome [1] | outcome [3] | outcome [4] | outcome [5]
active: potentiation [2] 129%

CC1CN(C(=S)NC(=O)c2ccco2)CC(C)O1 (centres undefined)
inactive: outcome [1] | outcome [2] | outcome [3] | outcome [4] | outcome [5]

Oc1c(/C=N/c2ccccn2)sc2ccccc12
inactive: outcome [1] | outcome [3] | outcome [4] | outcome [5]
active: potentiation [2] 18%

CCn1c(O)c(N=NC(=S)NCC2CCCO2)c2ccccc21 (centres undefined)
inactive: outcome [1] | outcome [2] | outcome [3] | outcome [4] | outcome [5]

CCOC(=O)N/C(N)=N/c1nc2ccccc2s1
inactive: outcome [1] | outcome [2] | outcome [3] | outcome [4] | outcome [5]

CC1CN(c2nc3ccccc3nc2C(C#N)C(=O)NCc2ccc3c(c2)OCO3)CC(C)O1 (centres undefined)
active: potentiation [2] 26%
inactive: outcome [1] | outcome [3] | outcome [4] | outcome [5]

CC(c1ccccc1)c1nnc(N)s1 (centres undefined)
inactive: outcome [1] | outcome [2] | outcome [3] | outcome [4] | outcome [5]

S=C(Nc1ccccc1)Nc1nc2ccccc2n1CCOc1ccc(Cl)cc1
inactive: outcome [1] | outcome [2] | outcome [3] | outcome [4] | outcome [5]

COc1cc2c(cc1OC)CN(CCC(=O)c1ccc(Br)cc1)CC2
inactive: outcome [1] | outcome [2] | outcome [3] | outcome [4] | outcome [5]

CC(NC(=O)c1ccco1)C(=O)N(C)Cc1ccc(C(F)(F)F)cc1 (centres undefined)
inactive: outcome [1] | outcome [2] | outcome [3] | outcome [4] | outcome [5]

Cc1c(-c2nc(-c3ccncc3)no2)cccc1[N+](=O)[O-]
active: potentiation [2] 20%
inactive: outcome [1] | outcome [3] | outcome [4] | outcome [5]

O=C(CNC(=S)NC(=O)c1ccc(Br)o1)c1ccccc1
inactive: outcome [1] | outcome [2] | outcome [3] | outcome [4] | outcome [5]

O=C(N/N=C/c1ccc2cccc(OCc3ccccc3)c2n1)c1ccc(Br)cc1
active: potentiation [2] 23%
inactive: outcome [1] | outcome [3] | outcome [4] | outcome [5]
